This is an account of results in ChEMBL document CHEMBL5661979, “Pharmacological inhibition of BMK1 suppresses tumor growth through promyelocytic leukemia protein” (Cancer Cell, 2010).

Series [1] deals with T1, Non-receptor tyrosine-protein kinase TNK1 (Homo sapiens) (UniProt Q13470).
T1 sequence (whole entry): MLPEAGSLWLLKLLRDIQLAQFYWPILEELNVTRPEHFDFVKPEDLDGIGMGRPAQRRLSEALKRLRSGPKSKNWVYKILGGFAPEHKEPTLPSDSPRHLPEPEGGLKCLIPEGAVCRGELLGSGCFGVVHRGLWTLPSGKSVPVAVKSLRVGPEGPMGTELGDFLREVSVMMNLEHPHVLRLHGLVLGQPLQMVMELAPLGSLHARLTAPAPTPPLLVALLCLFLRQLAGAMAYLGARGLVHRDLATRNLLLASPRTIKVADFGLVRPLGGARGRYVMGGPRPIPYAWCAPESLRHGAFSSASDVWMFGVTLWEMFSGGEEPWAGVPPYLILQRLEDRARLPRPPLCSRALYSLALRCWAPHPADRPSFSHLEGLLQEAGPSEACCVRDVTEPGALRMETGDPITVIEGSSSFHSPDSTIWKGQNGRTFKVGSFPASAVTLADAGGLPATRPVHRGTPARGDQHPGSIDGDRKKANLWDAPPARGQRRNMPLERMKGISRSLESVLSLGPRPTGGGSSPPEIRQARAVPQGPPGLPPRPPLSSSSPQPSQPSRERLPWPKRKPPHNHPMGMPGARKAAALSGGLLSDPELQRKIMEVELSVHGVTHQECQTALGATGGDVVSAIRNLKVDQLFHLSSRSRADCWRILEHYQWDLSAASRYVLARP
Kind of series: Inhibition of TNK1 (unknown origin) assessed as remaining activity at 10 uM by ATP-competition binding assay relative to control.

Series [2] has as its target Serine/threonine-protein kinase Chk1 (Homo sapiens, UniProt O14757). Kind of series: Inhibition of CHK1 in human HeLa cells lysate pre incubated for 15 mins followed by ATP acyl phosphate probe addition and measured after 10 mins by LC-MS/MS analysis. The class given is subcellular.
Series [3] concerns the target Serine/threonine-protein kinase WNK1 (Homo sapiens, UniProt Q9H4A3). The series can be described thus: Inhibition of Wnk1 in human HeLa cells lysate pre incubated for 15 mins followed by ATP acyl phosphate probe addition and measured after 10 mins by LC-MS/MS analysis. The class given is subcellular.
Series [4] deals with T2, Ribosomal protein S6 kinase alpha-5 (Homo sapiens, UniProt O75582). Kind of series: Inhibition of MSK1 domain 1 K2 site in human HeLa cells lysate pre incubated for 15 mins followed by ADP acyl phosphate probe addition and measured after 10 mins by LC-MS/MS analysis. The class given is subcellular.
For series [5], the target named is T2, Ribosomal protein S6 kinase alpha-5. Kind of series: Inhibition of MSK1 domain 1 K1 site in human HeLa cells lysate pre incubated for 15 mins followed by ADP acyl phosphate probe addition and measured after 10 mins by LC-MS/MS analysis. The class given is subcellular.
Series [6] has as its target Serine/threonine-protein kinase 3/4 (Homo sapiens, UniProt Q13043+Q13188). Kind of series: Inhibition of MST1/2 in human HeLa cells lysate pre incubated for 15 mins followed by ADP acyl phosphate probe addition and measured after 10 mins by LC-MS/MS analysis. The class given is subcellular.
Series [7] has as its target Serine/threonine-protein kinase Nek8 (Homo sapiens, UniProt Q86SG6). Kind of series: Inhibition of NEK8 in human HeLa cells lysate pre incubated for 15 mins followed by ADP acyl phosphate probe addition and measured after 10 mins by LC-MS/MS analysis. The class given is subcellular.
In series [8] the target is Serine/threonine-protein kinase ULK3 (Homo sapiens, UniProt Q6PHR2). The series can be described thus: Inhibition of ULK3 in human HeLa cells lysate pre incubated for 15 mins followed by ADP acyl phosphate probe addition and measured after 10 mins by LC-MS/MS analysis. The class given is subcellular.
Series [9] deals with DNA-dependent protein kinase catalytic subunit (Homo sapiens, UniProt P78527). Kind of series: Inhibition of PRKDC in human HeLa cells lysate at 50 uM pre incubated for 15 mins followed by ADP acyl phosphate probe addition and measured after 10 mins by LC-MS/MS analysis relative to control. The settings on record: time 25.0 min. The class given is subcellular.
Series [10] concerns the target Calcium/calmodulin-dependent protein kinase type II subunit gamma (Homo sapiens, UniProt Q13555). Kind of series: Inhibition of CAMK2g in human HeLa cells lysate at 2 uM pre incubated for 15 mins followed by ADP acyl phosphate probe addition and measured after 10 mins by LC-MS/MS analysis relative to control. The settings on record: time 25.0 min. The class given is subcellular. In short, it runs like this: (§1)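 KiNativ-type profiling in HeLa lysate (5 mg/mL total protein). Lysate preincubated 15 min with inhibitor at 50, 10, 2, 0.8 or 0 μM, then ATP or ADP acylphosphate probe added (5 μM final) for 10 min. Reaction stopped with urea and analysed by targeted MS, using up to four fragment ions per kinase peptide-probe conjugate. % inhibition calculated against untreated lysate. Duplicate reactions.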

The target of series [11] is Calcium/calmodulin-dependent protein kinase type II subunit delta (Homo sapiens, UniProt Q13557). Kind of series: Inhibition of CAMK2d in human HeLa cells lysate at 50 uM pre incubated for 15 mins followed by ATP acyl phosphate probe addition and measured after 10 mins by LC-MS/MS analysis relative to control. The class given is subcellular. The settings on record: time 25.0 min. Summed up:
as §1

Series [12] concerns the target Ribosomal protein S6 kinase beta-1 (Homo sapiens, UniProt P23443). Kind of series: Inhibition of P70S6K in human HeLa cells lysate at 50 uM pre incubated for 15 mins followed by ATP acyl phosphate probe addition and measured after 10 mins by LC-MS/MS analysis relative to control. The class given is subcellular. The settings on record: time 25.0 min.
Series [13] is described as follows: Inhibition of NEK6/7 in human HeLa cells lysate at 50 uM pre incubated for 15 mins followed by ATP acyl phosphate probe addition and measured after 10 mins by LC-MS/MS analysis relative to control. The conditions noted are these: 25 min, condition cancer.
Series [14] in a line: Inhibition of SRC/FYN/YES in human HeLa cells lysate at 50 uM pre incubated for 15 mins followed by ATP acyl phosphate probe addition and measured after 10 mins by LC-MS/MS analysis relative to control. The settings on record: 25 min, condition cancer.
The nature of series [15]: Plasma concentration in C57Bl/6 mouse at 50 mg/kg, ip administered for 1 day and measured 8 hr post last dose by LC-MS/MS analysis. The class given is ADME, organism-based.
A short description of series [16]: Toxicity in C57Bl/6 mouse assessed as effect on calcium level at 50 mg/kg, ip for 14 days (reference value: 9.9 mg/dl). The class given is organism-based. The conditions noted are these: in vivo, 336 h, time 14 day.
The nature of series [17]: Toxicity in C57Bl/6 mouse assessed as effect on creatinine level at 50 mg/kg, ip for 14 days (reference value: < 0.2 mg/dl). The class given is organism-based. The conditions noted are these: in vivo, 336 h, time 14 day.
The test system of another series is Lewis lung carcinoma. The series can be described thus: Antitumor activity against mouse LL2 cells allografted in C57Bl/6 mouse assessed as reduction tumor growth at 50 mg/kg, ip administered for 17 days. The conditions noted are these: time 17.0 day. The class given is functional, organism-based. In short, it runs like this: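 LL/2 cells (1×10^6, in DMEM) were injected s.c. into the right flank of 6-week-old C57Bl/6 mice on day 0. Dosing was 50 mg/kg i.p. twice daily, starting on day 1, 7 or 10 and continuing to day 17; controls received carrier. 6 mice per treated group. Tumors were measured every 2–3 days.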

SMILES strings stand for the structures. Activity calls are given as the source filed them. The rule behind the calls is not given here. Some results are limits rather than exact numbers.

T2 sequence (O75582 whole entry, the tested form may be a part): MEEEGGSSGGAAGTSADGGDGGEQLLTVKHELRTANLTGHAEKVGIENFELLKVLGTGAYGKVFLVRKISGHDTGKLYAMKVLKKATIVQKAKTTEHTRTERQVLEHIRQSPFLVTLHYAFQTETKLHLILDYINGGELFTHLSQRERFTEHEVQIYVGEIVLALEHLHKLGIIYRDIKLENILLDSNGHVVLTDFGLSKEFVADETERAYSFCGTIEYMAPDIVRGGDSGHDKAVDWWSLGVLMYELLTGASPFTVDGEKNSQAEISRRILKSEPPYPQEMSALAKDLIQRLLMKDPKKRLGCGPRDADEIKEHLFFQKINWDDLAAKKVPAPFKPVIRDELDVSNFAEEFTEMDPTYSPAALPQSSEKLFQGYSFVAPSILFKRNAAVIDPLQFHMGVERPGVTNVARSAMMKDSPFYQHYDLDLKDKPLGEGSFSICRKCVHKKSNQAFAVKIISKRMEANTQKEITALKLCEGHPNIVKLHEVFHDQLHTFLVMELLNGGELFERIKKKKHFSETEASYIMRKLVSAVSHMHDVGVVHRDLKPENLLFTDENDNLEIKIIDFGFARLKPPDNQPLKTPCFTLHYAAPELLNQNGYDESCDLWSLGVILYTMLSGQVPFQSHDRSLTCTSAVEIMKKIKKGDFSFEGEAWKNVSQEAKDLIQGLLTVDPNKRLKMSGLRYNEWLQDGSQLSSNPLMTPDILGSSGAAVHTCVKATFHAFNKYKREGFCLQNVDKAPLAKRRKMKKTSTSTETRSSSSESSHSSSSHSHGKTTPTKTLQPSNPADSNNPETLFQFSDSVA
Sequence of Serine/threonine-protein kinase WNK1 (Q9H4A3 whole entry, the tested form may be a part): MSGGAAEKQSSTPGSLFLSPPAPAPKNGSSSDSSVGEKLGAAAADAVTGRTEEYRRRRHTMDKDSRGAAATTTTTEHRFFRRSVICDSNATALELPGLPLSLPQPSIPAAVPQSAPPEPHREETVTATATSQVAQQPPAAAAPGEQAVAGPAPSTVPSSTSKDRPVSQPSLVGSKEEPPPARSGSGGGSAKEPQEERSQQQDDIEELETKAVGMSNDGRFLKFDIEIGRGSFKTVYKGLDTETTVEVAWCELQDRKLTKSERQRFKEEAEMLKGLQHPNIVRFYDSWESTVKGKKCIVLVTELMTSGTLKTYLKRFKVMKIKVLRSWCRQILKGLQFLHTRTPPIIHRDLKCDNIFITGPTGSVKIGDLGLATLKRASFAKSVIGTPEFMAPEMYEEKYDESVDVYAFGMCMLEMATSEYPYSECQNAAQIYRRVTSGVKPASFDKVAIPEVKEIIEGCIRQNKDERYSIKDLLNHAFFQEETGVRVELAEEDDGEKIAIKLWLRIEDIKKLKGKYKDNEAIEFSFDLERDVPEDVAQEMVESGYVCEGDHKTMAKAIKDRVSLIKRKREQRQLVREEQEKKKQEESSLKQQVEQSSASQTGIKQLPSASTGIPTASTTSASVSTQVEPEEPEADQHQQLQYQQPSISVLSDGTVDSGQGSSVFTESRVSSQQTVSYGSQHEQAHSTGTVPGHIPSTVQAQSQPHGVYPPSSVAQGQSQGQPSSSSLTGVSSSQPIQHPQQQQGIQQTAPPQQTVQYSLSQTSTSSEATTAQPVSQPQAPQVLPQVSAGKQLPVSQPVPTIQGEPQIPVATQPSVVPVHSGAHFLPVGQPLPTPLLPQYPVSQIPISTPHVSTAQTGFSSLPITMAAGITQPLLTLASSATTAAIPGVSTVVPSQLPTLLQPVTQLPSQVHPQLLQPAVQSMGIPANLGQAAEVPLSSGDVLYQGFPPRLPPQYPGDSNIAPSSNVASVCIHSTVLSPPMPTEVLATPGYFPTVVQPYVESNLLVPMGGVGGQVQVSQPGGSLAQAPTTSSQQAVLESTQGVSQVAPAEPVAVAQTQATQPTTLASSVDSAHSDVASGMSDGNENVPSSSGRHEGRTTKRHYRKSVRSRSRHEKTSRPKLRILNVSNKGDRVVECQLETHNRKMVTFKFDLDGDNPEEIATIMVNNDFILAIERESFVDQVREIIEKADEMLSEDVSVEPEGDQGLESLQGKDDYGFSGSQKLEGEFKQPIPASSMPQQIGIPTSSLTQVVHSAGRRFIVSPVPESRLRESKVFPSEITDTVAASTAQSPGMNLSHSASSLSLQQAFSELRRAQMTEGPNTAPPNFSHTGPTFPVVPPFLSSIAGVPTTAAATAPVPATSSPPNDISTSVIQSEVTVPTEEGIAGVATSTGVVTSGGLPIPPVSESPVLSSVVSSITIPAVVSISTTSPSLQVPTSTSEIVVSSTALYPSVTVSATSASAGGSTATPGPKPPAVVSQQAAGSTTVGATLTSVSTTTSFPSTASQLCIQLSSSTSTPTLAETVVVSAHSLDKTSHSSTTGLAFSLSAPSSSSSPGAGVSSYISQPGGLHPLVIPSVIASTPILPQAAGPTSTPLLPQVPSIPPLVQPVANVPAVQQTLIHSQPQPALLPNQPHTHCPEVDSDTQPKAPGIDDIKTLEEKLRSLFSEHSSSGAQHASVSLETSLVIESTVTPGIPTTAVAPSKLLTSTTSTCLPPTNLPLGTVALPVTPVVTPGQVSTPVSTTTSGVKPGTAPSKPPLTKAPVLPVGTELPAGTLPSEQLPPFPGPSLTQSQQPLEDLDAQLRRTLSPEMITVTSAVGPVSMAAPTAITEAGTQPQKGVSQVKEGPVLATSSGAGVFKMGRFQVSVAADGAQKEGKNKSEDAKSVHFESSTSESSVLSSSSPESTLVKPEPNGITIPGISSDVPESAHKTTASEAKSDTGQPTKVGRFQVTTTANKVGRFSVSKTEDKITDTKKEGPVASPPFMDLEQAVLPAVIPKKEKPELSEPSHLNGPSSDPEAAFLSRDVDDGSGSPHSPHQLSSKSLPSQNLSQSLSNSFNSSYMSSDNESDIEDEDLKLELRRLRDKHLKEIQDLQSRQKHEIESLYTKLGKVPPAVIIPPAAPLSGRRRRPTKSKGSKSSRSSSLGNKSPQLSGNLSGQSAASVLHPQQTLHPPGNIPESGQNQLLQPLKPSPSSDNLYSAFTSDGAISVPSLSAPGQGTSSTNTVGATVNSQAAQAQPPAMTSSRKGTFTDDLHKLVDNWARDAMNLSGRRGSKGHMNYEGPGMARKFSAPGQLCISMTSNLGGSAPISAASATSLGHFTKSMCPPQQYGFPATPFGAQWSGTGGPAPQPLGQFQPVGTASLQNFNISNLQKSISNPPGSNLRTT
Sequence of Ribosomal protein S6 kinase beta-1 (P23443 whole entry, looked up): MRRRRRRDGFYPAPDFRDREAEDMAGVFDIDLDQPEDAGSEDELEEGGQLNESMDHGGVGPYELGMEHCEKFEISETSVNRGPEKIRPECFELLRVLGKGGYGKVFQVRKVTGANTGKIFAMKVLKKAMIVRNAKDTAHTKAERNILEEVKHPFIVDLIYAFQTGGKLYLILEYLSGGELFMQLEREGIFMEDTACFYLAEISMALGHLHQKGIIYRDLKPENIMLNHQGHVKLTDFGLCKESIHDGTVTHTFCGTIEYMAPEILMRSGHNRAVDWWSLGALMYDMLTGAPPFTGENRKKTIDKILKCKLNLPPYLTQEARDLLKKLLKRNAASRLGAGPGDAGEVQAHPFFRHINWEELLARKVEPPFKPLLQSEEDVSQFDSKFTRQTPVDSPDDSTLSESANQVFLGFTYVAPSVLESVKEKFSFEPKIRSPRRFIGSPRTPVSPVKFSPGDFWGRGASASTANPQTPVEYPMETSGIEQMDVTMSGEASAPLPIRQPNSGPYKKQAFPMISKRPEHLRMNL
Sequence of Calcium/calmodulin-dependent protein kinase type II subunit gamma (Q13555 whole entry, the tested form may be a part): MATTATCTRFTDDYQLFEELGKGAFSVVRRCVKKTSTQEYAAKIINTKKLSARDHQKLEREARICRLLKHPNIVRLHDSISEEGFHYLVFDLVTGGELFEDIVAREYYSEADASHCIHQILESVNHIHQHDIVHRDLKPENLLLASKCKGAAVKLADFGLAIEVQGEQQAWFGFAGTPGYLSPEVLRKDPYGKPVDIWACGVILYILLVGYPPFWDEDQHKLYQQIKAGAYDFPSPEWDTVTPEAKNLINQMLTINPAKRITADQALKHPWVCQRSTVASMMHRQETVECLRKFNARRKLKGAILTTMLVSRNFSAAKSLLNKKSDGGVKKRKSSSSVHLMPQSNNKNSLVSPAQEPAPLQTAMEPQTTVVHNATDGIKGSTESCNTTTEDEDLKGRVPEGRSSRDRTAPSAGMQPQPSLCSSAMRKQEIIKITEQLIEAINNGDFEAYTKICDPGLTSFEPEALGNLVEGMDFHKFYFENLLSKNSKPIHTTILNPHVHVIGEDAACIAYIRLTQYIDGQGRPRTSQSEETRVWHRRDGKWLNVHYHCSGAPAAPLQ
Sequence of Serine/threonine-protein kinase Nek8 (Q86SG6 whole entry): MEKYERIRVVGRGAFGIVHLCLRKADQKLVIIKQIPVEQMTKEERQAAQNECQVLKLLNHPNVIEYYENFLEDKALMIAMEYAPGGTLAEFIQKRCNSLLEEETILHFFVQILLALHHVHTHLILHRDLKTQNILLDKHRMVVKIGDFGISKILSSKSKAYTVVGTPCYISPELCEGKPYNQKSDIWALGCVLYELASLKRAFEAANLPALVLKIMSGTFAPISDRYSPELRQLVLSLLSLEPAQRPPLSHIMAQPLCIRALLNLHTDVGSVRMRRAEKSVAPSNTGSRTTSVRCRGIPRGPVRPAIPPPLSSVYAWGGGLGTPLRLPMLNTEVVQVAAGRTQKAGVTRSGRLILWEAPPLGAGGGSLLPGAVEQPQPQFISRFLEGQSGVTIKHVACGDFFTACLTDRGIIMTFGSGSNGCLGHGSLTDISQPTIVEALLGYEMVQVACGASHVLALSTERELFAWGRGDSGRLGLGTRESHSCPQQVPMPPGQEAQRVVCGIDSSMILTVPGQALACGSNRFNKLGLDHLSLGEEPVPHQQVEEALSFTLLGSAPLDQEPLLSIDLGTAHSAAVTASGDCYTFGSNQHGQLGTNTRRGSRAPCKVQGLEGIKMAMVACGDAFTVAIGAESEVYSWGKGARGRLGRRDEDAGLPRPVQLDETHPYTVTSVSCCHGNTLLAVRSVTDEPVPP

Regarding `CCOc1cc(N2CCC(O)CC2)ccc1Nc1ncc2c(n1)N(C)c1ccccc1C(=O)N2C`, the Activity in series [1] is 7.8%; in [16], 9.1 mg/dL; in [17], below 0.2 mg/dL. Moreover, the IC50 in series [2], in series [3], in series [4], in series [5], in series [6] and in series [7] was above 50 µM in each case. Further, in series [8], the IC50 (commonly the concentration needed to halve the response being measured) is above 50 µM. In addition, the inhibition (commonly the relative decrease from the control value, in per cent) in series [9] is 2.9%; in [10], -2.2%; in series [11], 40.8%; in [12], -3.8%. Moreover, the inhibition at 50 µM in series [13] was -11.1%; in series [14], -27.1%. Further, the concentration at 24 h in [15] is 10.2 µM. Moreover, the outcome in the series on Lewis lung carcinoma was Active.
